Results taken from ChEMBL document CHEMBL3102827, “Permeability and conjugative metabolism of flaxseed lignans by Caco-2 human intestinal cells” (J Nat Prod, 2014).

Legend:
[1] = Stability in HBSS after 48 hrs; format: physicochemical; settings: read-out: Stability
How it was run: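 Lignans kept in test medium in wells without cells for up to 48 h. Remaining compound was measured to judge stability.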

[2] = Efflux ratio of permeability from basolateral to apical side over apical to basolateral side in human Caco2 cells after 2 hrs by HPLC analysis; format: ADME, cell-based; settings: Caco-2
How it was run: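 Efflux ratio taken as Papp B→A over Papp A→B. Papp comes from 2 h bidirectional transport of 100 μM lignan across 21-day Caco-2 monolayers on Transwells in HBSS/10 mM HEPES pH 7.4 at 37 °C, with HPLC quantitation of both compartments. TEER and Lucifer yellow used to confirm monolayer integrity.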

[3] = (§1) Apparent permeability across basolateral to apical side in human Caco2 cells after 2 hrs by HPLC analysis; format: ADME, cell-based, Caco-2; settings: Caco-2
How it was run: (§2)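 Caco-2 (passages 41−54, DMEM/10% FBS/1% NEAA) grown 21 days on polyester Transwells (0.4 μm pore). Cells washed with HBSS/10 mM HEPES pH 7.4 and equilibrated 30 min at 37 °C; lignan at 100 μM added to apical or basolateral side, 2 h at 37 °C. Both compartments sampled and quantified by HPLC. Papp = (dQ/dt)/(Am·C0). Integrity checked by TEER and Lucifer yellow. Transport linear to 2 h.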

[4] = (§3) Apparent permeability across apical to basolateral side in human Caco2 cells after 2 hrs by HPLC analysis; format: ADME, cell-based, Caco-2; settings: Caco-2; how it was run: as §2
[5] = Drug metabolism in human Caco2 cells assessed as compound glucuronidation/sulfation at 100 uM after 48 hrs by HPLC analysis; format: ADME, cell-based; settings: Caco-2 cells, read-out: Drug metabolism
How it was run: (§4)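 Caco-2 grown 21 days in 24-well plates, washed with HBSS/HEPES pH 7.4, then given 100 μM lignan in DMEM in triplicate at 37 °C. Supernatant and cells taken at 0, 2, 4, 6, 12, 24 and 48 h. Samples hydrolysed with H. pomatia β-glucuronidase/sulfatase H-5 (0.66 mg in 0.1 M acetate pH 5.0, 37 °C, 2 h), acetonitrile-precipitated and analysed by HPLC. Conjugate = total minus free, relative to a zero-time control.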

Caco-2 [6] = experiment: as §1; format: ADME, cell-based; settings: caco-2, 2 h, BLD = below limit of detection; how it was run: as §2
Caco-2 [7] = experiment: as §3; format: ADME, cell-based; settings: caco-2, 2 h, BLD = below limit of detection; how it was run: as §2
[8] = Activity at Helix pomatia beta-glucuronidase/sulfatase type H-5 in compound-treated human Caco2 cell lysate assessed as formation of glucuronidase/sulfatase-sensitive conjugates at 100 uM after 12 hrs by HPLC analysis; format: ADME, cell-based; settings: caco-2, 12 h; how it was run: as §4

| remaining at 48 h [1] [%] | efflux ratio at 2 h [2] | Papp B→A at 2 h [3] [×10⁻⁶ cm/s] | Papp A→B at 2 h [4] [×10⁻⁶ cm/s] | metabolised at 48 h, 100 µM [5] [%] | Papp (Caco-2 [6]) | Papp (Caco-2 [7]) | Drug metabolism [8] | Structure (SMILES) |
| --- | --- | --- | --- | --- | --- | --- | --- | --- |
| > 95 | 1.2 | 8.9 | 7.7 | – | – | – | – | OC[C@H](Cc1cccc(O)c1)[C@H](CO)Cc1cccc(O)c1 [ENTERODIOL] |
| > 95 | – | – | – | < 3 | BLD | BLD | – | COc1cc(C[C@@H](CO[C@@H]2O[C@H](CO)[C@@H](O)[C@H](O)[C@H]2O)[C@H](CO[C@@H]2O[C@H](CO)[C@@H](O)[C@H](O)[C@H]2O)Cc2ccc(O)c(OC)c2)ccc1O |
| > 95 | 1.2 | 9.5 | 8 | – | – | – | – | COc1cc(C[C@@H](CO)[C@H](CO)Cc2ccc(O)c(OC)c2)ccc1O [(+)-SECOISOLARICIRESINOL] |
| > 95 | 0.8 | 10.6 | 13.7 | – | – | – | Active | O=C1OC[C@H](Cc2cccc(O)c2)[C@H]1Cc1cccc(O)c1 (relative stereo) [ENTEROLACTONE] |
